Results collected from several papers.
Each line is one published result; the experiments were not run side by side.
Target: cAMP-dependent protein kinase catalytic subunit alpha (PRKACA, Homo sapiens, UniProt P17612)

CS(=O)(=O)N1CCCC(NC(=O)[C@H](CCC2CCCCC2)NC(=O)c2ccc(CNC(=O)c3cnc4ccccn34)cc2)C1 (some centres unmarked)  remaining binding (cell-free assay, competition with immobilised ligand; 0.1 µM): 100%
COc1ccnn2ncc(-c3ccnc(N(C)C)n3)c12  remaining signal (cell-free assay; 1 µM): 100%
O=C(Nc1cccnn1)N1CCC(=Cc2cccc(Oc3ccc(C(F)(F)F)cn3)c2)CC1  remaining binding (cell-free assay, competition with immobilised ligand; 1 µM): 100%
CCCOc1ccc(OC)c(F)c1C(=O)c1ccc(C(=O)N[C@@H]2CNC[C@H]2NC(=O)c2ccc3[nH]ncc3c2)cc1  remaining activity (enzyme activity, inhibitor; 10 µM): 1%
O=C(Nc1cnn(-c2csc(C(=O)NC3COC3)c2)c1)Nc1c(F)cccc1Cl  remaining activity (enzyme activity, inhibitor; 5 µM): 108%
Cn1c(=O)n(-c2ccc(C(C)(C)C#N)cc2)c2c3cc(-c4cnc5ccccc5c4)ccc3ncc21  remaining activity (enzyme activity, inhibitor; 10 µM): 82%
COc1cc(/C=C/C(=O)CC(=O)/C=C/c2ccc(O)c(OC)c2)ccc1O  activity vs control (enzyme activity, inhibitor; 1 µM): 94%
O=C(Nc1cnn(-c2csc(C(=O)NC3COC3)c2)c1)Nc1ccccc1Cl  remaining activity (enzyme activity, inhibitor; 5 µM): 99.8%
Cn1c2c(Cl)c(Cl)ccc2c2cc(N)[nH]c(=O)c21  ΔTm (thermal stability, DSF; 10 µM): 0.1 °C
Cc1cc(NC(=O)c2cccc(S(F)(F)(F)(F)F)c2)cc(-n2ccn3nc(-c4cccnc4)cc23)c1  remaining binding (cell-free assay, competition with immobilised ligand; 1 µM): 100%
CCOc1cc(-c2nncn2C)ccc1Nc1ncc2cc(C)nc(NCC(C)(C)C)c2n1  inhibition (enzyme activity, inhibitor, FRET; 1 µM): < 15%
CN1CC(Oc2cnc(C#N)cc2-c2ccn3nc(NC(=O)C4CC4)cc3c2)C1  inhibition (enzyme activity, inhibitor; 1 µM): 7%
Cn1cnc(Br)c1C1=CN(c2ncnc3[nH]cnc23)CCS1  inhibition (enzyme activity, inhibitor, radiometric; 2 µM): 90.2%
Cn1c2c(c3ccccc31)C(C#N)C(C)(C)NC2=O (centres unmarked)  ΔTm (thermal stability, DSF; 10 µM): 0.2 °C
COc1cc2ncnc(Nc3ccc(Oc4ccccc4)cc3C)c2cc1OC  inhibition (enzyme activity, inhibitor; 1 µM): 3%
CCN(CC)CCNC(=O)c1c(C)[nH]c(/C=C2\C(=O)Nc3ccc(F)cc32)c1C  inhibition (enzyme activity, inhibitor; 0.3 µM): 11%
CC1=C(C#N)C(c2ccc3c(c2)c(NC(=O)c2ccccc2C)nn3C)C(C#N)=C(C)N1  remaining binding (cell-free assay, competition with immobilised ligand; 1 µM): 77%
C=CC(=O)Nc1cc(Nc2nccc(Nc3cc(Cl)c(F)cc3C(C)(C)O)n2)c(OC)cc1N1CC[C@@H](N(C)C)C1  inhibition (enzyme activity, inhibitor; 1 µM): 7%
CC(C)(C)c1nc(-c2cccc(NS(=O)(=O)c3c(F)cccc3F)c2F)c(-c2ccnc(N)n2)s1  remaining activity (enzyme activity, inhibitor, radiometric; 1 µM): 95%
Cc1ccc(Nc2nccc(N(C)c3ccc4c(C)n(C)nc4c3)n2)cc1S(N)(=O)=O  inhibition (enzyme activity, inhibitor; 0.3 µM): 6%
C[C@@H](N)[C@H]1CC[C@H](C(=O)Nc2ccncc2)CC1  remaining signal (cell-free assay, inhibitor; 0.5 µM): 97.8%
FC(F)(F)Oc1cccc(-c2cnc3ccc(-c4ccncc4)nn23)c1  activity vs control (enzyme activity, inhibitor, radiometric; 5 µM): 106%
CN(C)CC#Cc1ccc(OCCCc2sc(N3CCc4cccc(C(=O)Nc5nc6ccccc6s5)c4C3)nc2C(=O)O)c(F)c1  remaining binding (cell-free assay, competition with immobilised ligand; 1 µM): 89%
CN(c1nccc(-c2cnn3ncccc23)n1)C1CC1  remaining signal (cell-free assay; 1 µM): 100%
CS(=O)(=O)Nc1cccc(-c2csc(NC(=O)CSc3nc4nccnc4c(=O)n3CCc3ccccc3)n2)c1  inhibition (enzyme activity, inhibitor; 10 µM): 5%
Cc1cnc(NC2CCOCC2)nc1-n1cnc(C(=O)NC(CN)c2cc(F)cc(Cl)c2)c1 (centres unmarked)  remaining activity (enzyme activity, inhibitor, radiometric; 1 µM): 45%
O=C(NS(=O)(=O)c1ccc(NCC2CCOCC2)c([N+](=O)[O-])c1)c1ccc(N2CCN(Cc3ccc(C(F)(F)F)cc3-c3ccc(Cl)cc3)CC2)cc1Oc1cnc2[nH]ccc2c1  remaining binding (cell-free assay, competition with immobilised ligand; 1 µM): 76%
CCN1CCC2(CC1)NC(=O)c1c(c3ccc(Cl)c(Cl)c3n1C)C2C#N (racemic)  ΔTm (thermal stability, DSF; 10 µM): 1.9 °C
COc1cc(Nc2cnc(C#N)c(O[C@H](C)CN(C)C)n2)ncc1-c1cnn(C)c1  remaining activity (enzyme activity, inhibitor, radiometric; 10 µM): 78%
Cc1ccc(-n2nc(C(C)(C)C)cc2NC(=O)Nc2ccc(OCCN3CCOCC3)c3ccccc23)cc1  inhibition (enzyme activity, inhibitor; 10 µM): 6%
CC1=C(C#N)[C@@H](c2ccc3[nH]nc(C)c3c2)C(C#N)=C(c2ccc(Cl)cc2)N1  remaining binding (cell-free assay, competition with immobilised ligand; 1 µM): 96.7%
N#CCCc1ccc2c(c1)-c1[nH]c3ccc([N+](=O)[O-])cc3c1CC(=O)N2  remaining signal (cell-free assay; 0.5 µM): 87.6%
CNc1cccc2cc(C(=O)Nc3ccc(C(=O)O)cc3)c(=O)[nH]c12  inhibition (enzyme activity, inhibitor; 10 µM): -8.1%
CC(=O)C1=C(C)N(c2cccc(C(F)(F)F)c2)C(=O)N[C@@H]1c1ccc(C#N)nc1  remaining binding (cell-free assay, competition with immobilised ligand; 1 µM): 92.3%
Cc1ccc(NC(=O)c2ccc(CN3CCN(C)CC3)cc2)cc1Nc1nccc(-c2cccnc2)n1  activity vs control (enzyme activity, inhibitor; 0.5 µM): 95.4%
CCCS(=O)(=O)Nc1ccc(F)c(C(=O)c2c[nH]c3ncc(-c4ccc(Cl)cc4)cc23)c1F  inhibition (enzyme activity, inhibitor; 1 µM): < 10%
CN(C)C1CCN(CC#Cc2nn(C3CCCC3)c3nc(NCc4ccccc4)ncc23)C1 (centres unmarked)  inhibition (enzyme activity, inhibitor, FRET; 0.1 µM): 3%
Cn1c2c(c3ccc(Cl)c(Cl)c31)C(C#N)C1(CCNCC1)NC2=O (racemic)  ΔTm (thermal stability, DSF; 10 µM): 3.3 °C
Nc1nc(NC2CCCCC2)sc1C(=O)c1ccccc1  remaining activity (enzyme activity, inhibitor; 10 µM): 97%
CSc1nc(C)c(-c2ccnc(Nc3ccc(N4CCOCC4)cc3)c2)[nH]1  inhibition (enzyme activity, inhibitor; 10 µM): 5%
Cn1c2c(c3ccc(Cl)c(Cl)c31)C(C#N)C(C)(C)NC2=O (centres unmarked)  ΔTm (thermal stability, DSF; 10 µM): 0.4 °C
